Assay results: article PMC4373334 (Journal of Cellular and Molecular Medicine, 2010)

Legend:
[1] = human beings receiving 450 mg, 15 min up to 300 min; cited from earlier work
[2] = Stability in human liver S 9.000 fraction; format: in vitro ADME; details: within 15 min, then unchanged until 120 min
In short: (§1)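 Matrices were human serum (healthy donors, 25–30 yr), human liver S9000 fraction or rat kidney S9000 fraction (0.25 g/ml), pre-warmed 10 min at 37°C. Test compound added from a 1 mM solution in 10 mM PBS, pH 7.4; PBS-only controls run alongside. Sampled at 0–120 min, with 24 h added for serum. Internal standard added, then perchloric acid deproteinization (15 min, 4°C), centrifugation and LC-MS/MS.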

[3] = Zucker obese rat: carnosine levels in plasma, urine and renal tissue; format: in vivo; details: for Carnosine level, Urine: no compound given during 24 hr in metabolic cage
[4] = system: Zucker obese (fa/fa) rats; test: Zucker obese rat: renal function; format: in vivo; details: for restraint of proteinuria/albuminuria/creatininuria: 24 hr urinary excretion, end of treatment; for change in creatinine clearance (GFR) versus ZK / change in plasma creatinine concentration versus ZK / restraint of the increase in urinary albumin-to-creatinine ratio: end of 24-week treatment
[5] = system: Zucker obese (fa/fa) rats; test: Zucker obese rat: kidney protein carbonyl content; format: in vivo; details: for Kidney PCOs: end of the experiment; for reduction of kidney PCOs versus ZK: kidney homogenates
In short: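 Kidneys taken at week 30 from Zucker fa/fa rats (six per group) given test compound in drinking water at 30 mg/kg/24 h. Homogenate 25% w/v in 0.15 M KCl, pH 7.4, with protease inhibitors, centrifuged at 12,000 ×g for 10 min. Total protein carbonyls read at 366 nm (ε 22,000/M/cm), expressed as nmoles/mg protein.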

[6] = ACR quenching ability in homogeneous solution; details: 60 min; for percentage amount of ACR quenched: ACR 50 μM, quencher 500 μM (1:10); for ACR disappeared: ACR 200 μM, 1:10 molar excess
[7] = system: Zucker obese (fa/fa) rats; test: Zucker obese rat: tail tendon collagen solubility and Ehrlich adducts; format: in vivo; details: for reduction of Ehrlich positive material versus ZK: not significant; for Collagen solubility: acetic acid; for Collagen solubility / Ehrlich adducts: end of the experiment
In short: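 Tail tendons from treated Zucker fa/fa rats (drinking water, 30 mg/kg/24 h, weeks 6–30) cleaned and washed in ice-cold 75 mM phosphate buffer, pH 7.00, then lyophilized. Solubility determined on 10 mg samples; hydroxyproline measured after acid hydrolysis, collagen taken as 14% hydroxyproline. Ehrlich adducts and fluorescence (ex 365/em 416 nm) measured on 50 mg pepsin-digested collagen, blank-corrected, per mg collagen.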

[8] = system: Zucker obese (fa/fa) rats; test: Zucker obese rat, 24-week treatment: plasma parameters; format: in vivo; details: for change in plasma cholesterol versus ZK / change in plasma triglycerides versus ZK: after 24 weeks, 30 mg/kg/day; for insulin resistance (HOMA-IR) versus ZK / reduction of hyperinsulinaemia (plasma insulin) versus ZK / effect on plasma glucose levels: end of 24-week treatment; for effect on plasma glucose levels: fasting
In short: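 Male Zucker fa/fa rats (lean littermates as reference), 12 per group, received test compound in drinking water at 30 mg/kg/24 h from week 6 to week 30. Plasma spun 15 min at 4°C and stored at –80°C. Cholesterol, triglycerides, glucose and insulin measured by enzymatic-colorimetric kits. HOMA-IR calculated from fasting glucose and insulin.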

Stability in rat serum = format: in vitro ADME
[9] = system: Zucker obese (fa/fa) rats; test: Zucker obese rat, 24-week treatment: body weight and food intake; format: in vivo; details: 30 weeks of age, 30 mg/kg/day for 24 weeks
In short: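 Male Zucker fa/fa rats bought at 5 weeks, with lean Fa/Fa littermates as reference. Housed singly at 22 ± 1°C on a 12 h light/dark cycle, standard chow, 1 week acclimation. Randomized to three groups of 12. Test compound given in drinking water, concentration adjusted weekly to 30 mg/kg/24 h, from week 6 to week 30.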

[10] = HNE quenching ability in homogeneous solution; details: HNE 200 μM; for HNE quenched: 1:10 molar excess, 24 hrs of incubation; for residual amount of HNE: quencher 2 mM (1:10), phosphate buffer pH 7.4, 37°C, 60 min
[11] = Stability in rat kidney S 9000 fraction; format: in vitro ADME
In short: as §1

[12] = system: Zucker obese (fa/fa) rats; test: Zucker obese rat: systolic blood pressure by tail-cuff plethysmography; format: in vivo; details: end of the experiment (30 weeks)
In short: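 Zucker fa/fa rats dosed in drinking water (30 mg/kg/24 h, weeks 6–30). Systolic pressure taken monthly by tail-cuff plethysmography in conscious, unanaesthetized rats pre-warmed 30 min at 37°C and restrained in a plastic chamber. Heart rate taken from the arterial pulse wave.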

[13] = system: Zucker obese (fa/fa) rats; test: Zucker obese rat: urinary oxidative/carbonyl stress indices; format: in vivo; details: end of the experiment; for AGEs: urine fluorescence; for CAR-HNE level / 8-epi-PGF2α level: urine; for CAR-HNE level: LC-ESI-MS/MS
In short: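 24 h urine from treated Zucker fa/fa rats (drinking water, 30 mg/kg/24 h, weeks 6–30). 8-epi-PGF2α and TXB2 measured by enzyme immunoassay. Low-molecular-weight AGEs read by fluorescence (ex 370/em 440 nm), expressed per mg urinary creatinine. CAR-HNE Michael adduct quantified by LC-ESI-MS/MS.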

[14] = system: Zucker obese (fa/fa) rats; test: Zucker obese rat: renal morphology and morphometry; format: in vivo; details: for mean glomerular diameter / glomerular and interstitial changes (glomerulosclerosis, tubulointerstitial damage) versus ZK: 30 weeks; for mean glomerular diameter: ZK 1.098 ± 0.05; for glomerular and interstitial changes (glomerulosclerosis, tubulointerstitial damage) versus ZK: light microscopy
[15] = system: Zucker obese (fa/fa) rats; test: Zucker obese rat: kidney cholesterol and triglycerides content; format: in vivo; details: end of 24-week treatment, S 9.000 kidney fraction
In short: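 Zucker fa/fa rats dosed via drinking water at 30 mg/kg/24 h from week 6 to week 30; six rats per group used for tissue. Kidney frozen in liquid nitrogen. Total cholesterol and triglycerides measured with commercial kits in S9000 kidney fraction (0.25 g/ml), expressed as μg/mg protein.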

[16] = Pharmacokinetic profile in the rat after oral administration; format: in vivo, Sprague-Dawley rats; details: for Cmax: pre-dose concentration subtracted
In short: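 Single oral dose of 100 mg/kg given to three male Sprague-Dawley rats per test compound. Plasma sampled pre-dose and at 0.25, 0.5, 1, 2, 4, 6 and 24 h, stored at –80°C, and assayed by LC-MS/MS. Pre-dose (endogenous) level subtracted. Non-compartmental analysis: Cmax and tmax read from raw data; AUC0–tlast by linear trapezoidal rule.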

[17] = cited from earlier work
Stability = format: in vitro ADME, human; details: for stability to enzymatic hydrolysis in human serum: 37°C, followed over 24 hrs
In short: as §1

[18] = male, Sprague-Dawley, rat, plasma, po, 100 mg/kg

## NCCC(=O)N[C@@H](Cc1cnc[nH]1)C(=O)O [L-CAR, β-alanyl-L-histidine]
[1]
  CAR in serum after oral supplementation: No CAR was detected in serum specimens
[2]
  hydrolysis in human liver: ~30%
[3]; Zucker obese, rat, plasma, oral, 30 mg/kg/day
  concentration at 24 weeks: 0.473 ± 0.13 µM
[3]; end of the experiment
  Carnosine level, Kidney: 14.67 ± 2.09 nmol/g wet tissue
  increase in kidney CAR content compared to ZK: 1.6 fold
  Carnosine level, Urine: 32.62 ± 1.25 nmol/day
[4]
  restraint of proteinuria/albuminuria/creatininuria: approximately 50%
  change in creatinine clearance (GFR) versus ZK: +28.3%
  change in plasma creatinine concentration versus ZK: –31.7%
  restraint of the increase in urinary albumin-to-creatinine ratio: 65–70%
[5]
  Kidney PCOs: 8.83 ± 1.91 nmol/mg prot
  reduction of kidney PCOs versus ZK: 23.4%
[6]
  percentage amount of ACR quenched: 63.8 ± 3.5%
  ACR disappeared: ~100%
[7]
  reduction of Ehrlich positive material versus ZK: ~9.1%
[7]; tail tendon collagen
  increase of collagen solubility compared to ZK: 66.4%
  Collagen solubility: 65.4 ± 2.58 ^* %
  Ehrlich adducts: 0.868 ± 0.39 µmol/mg
[8]
  change in plasma cholesterol versus ZK: –40%
  change in plasma triglycerides versus ZK: –35%
  insulin resistance (HOMA-IR) versus ZK: significantly improved
  reduction of hyperinsulinaemia (plasma insulin) versus ZK: 28.08%
  effect on plasma glucose levels: did not significantly affect
Stability in rat serum
  stability in rat serum: no significant reduction within at least 6 hrs
[9]
  body weight difference versus LN: +35.8%
  body weight difference versus ZK: –12%
[10]
  HNE quenched: ~100%
  residual amount of HNE: 46.2 ± 2.73%
[11]; during the sample processing time
  hydrolysis in rat kidney: about 93%
[12]
  SBP: 145 ± 3 mmHg
  reduction of SBP versus ZK: 11.5%
[13]
  effect on urinary TXB2 excretion rates: did not affect
  increase in urinary CAR-HNE levels compared to ZK: 1.7 fold
  AGEs: 337.2 ± 28.7 ^* FU/mg creatinine/day
  CAR-HNE level: 0.749 ± 0.37 nmol/day
  8-epi-PGF2α level: 37.6 ± 4.3 ng/day
[14]
  mean glomerular diameter: 1.023 ± 0.02
  glomerular and interstitial changes (glomerulosclerosis, tubulointerstitial damage) versus ZK: not significantly modified
[15]
  total cholesterol content in kidney: 6.31 ± 0.5115 μg/mg protein
  triglycerides content in kidney: 12.01 ± 0.9528 μg/mg protein
[16]; [18]
  half-life: 0.24 ± 0.02 h
  tmax: 1 h
[16]; oral 100 mg/kg, rat plasma
  systemic exposure up to infinite time AUC(0–∞): 118.45 ± 9.24 µM·h
  time until plasma concentration returned to baseline: 2 h
  Cmax: 147.7 ± 6.50 µM
[17]
  time to hydrolysis in human serum: ≤ 5 min
Stability
  stability to enzymatic hydrolysis in human serum: rapidly disappeared in human serum at the first time-point (60 min.)
Stability; in vitro studies in the authors' laboratories
  time to disappearance in human serum: ≤ 5 min

## NCCC(=O)N[C@H](Cc1c[nH]cn1)C(=O)O [D-CAR, β-alanyl-D-histidine]
[2]
  hydrolysis in human liver: ~30%
[3]; end of the experiment
  Carnosine level, Kidney: 127.7 ± 17.00 ^* ^*/°°° nmol/g wet tissue
  increase in kidney CAR content compared to ZK: 14.4 fold
  increase of plasma carnosine concentration: > 10 fold
  Carnosine level, Urine: 10,069 ± 1844 ^* ^*/°°° nmol/day
[3]; end of the experiment, 30 mg/kg/day for 24 weeks
  Carnosine level, Plasma: 5.37 ± 3.04 nmol/mL
[4]
  restraint of proteinuria/albuminuria/creatininuria: approximately 50%
  change in creatinine clearance (GFR) versus ZK: +25.1%
  change in plasma creatinine concentration versus ZK: –36%
  restraint of the increase in urinary albumin-to-creatinine ratio: 65–70%
[5]
  Kidney PCOs: 6.61 ± 1.52 ^* nmol/mg prot
  reduction of kidney PCOs versus ZK: 42.61%
[6]
  percentage amount of ACR quenched: 65.0 ± 3.3%
  ACR disappeared: ~100%
[7]
  reduction of Ehrlich positive material versus ZK: ~21.7%
[7]; tail tendon collagen
  Collagen solubility: 71.4 ± 3.14 ^* ^* %
  Ehrlich adducts: 0.747 ± 0.384 µmol/mg
[8]
  change in plasma cholesterol versus ZK: –45%
  change in plasma triglycerides versus ZK: –43%
  insulin resistance (HOMA-IR) versus ZK: significantly improved
  reduction of hyperinsulinaemia (plasma insulin) versus ZK: 33.03%
  effect on plasma glucose levels: did not significantly affect
[9]
  body weight difference versus LN: +40%
  body weight difference versus ZK: –9%
[10]
  HNE quenched: ~100%
  residual amount of HNE: 46.9 ± 2.3%
[11]; 120 min of incubation
  remaining in rat kidney: 91%
[12]
  SBP: 137 ± 4 mmHg
  reduction of SBP versus ZK: 15.7%
[13]
  effect on urinary TXB2 excretion rates: did not affect
  increase in urinary CAR-HNE levels compared to ZK: 2.2 fold
  AGEs: 324.4 ± 21.8 ^* ^* FU/mg creatinine/day
  CAR-HNE level: 0.982 ± 0.33 nmol/day
  8-epi-PGF2α level: 42.1 ± 3.9 ng/day
[14]
  mean glomerular diameter: 1.042 ± 0.005
  glomerular and interstitial changes (glomerulosclerosis, tubulointerstitial damage) versus ZK: not significantly modified
[14]; electron microscopy, four animals per group
  GBM thickness: 3.75 ± 0.8 nm
[15]
  total cholesterol content in kidney: 6.668 ± 0.5087 μg/mg protein
  triglycerides content in kidney: 10.66 ± 0.3616 μg/mg protein
[16]; oral 100 mg/kg, rat plasma
  half-life: 3.36 h
  systemic exposure up to infinite time AUC(0–∞): 318.62 ± 24.75 µM·h
  time until plasma concentration returned to baseline: 24 h
  Cmax: 52.86 ± 2.86 µM
[16]; oral 100 mg/kg, rat plasma, 100 mg/kg
  tmax: 2 h
Stability
  stability to enzymatic hydrolysis in human serum: remained unchanged until 6 hrs incubation
Stability; after 24 hrs of incubation
  decrease in human serum: 6%
